Results: article PMC3887510 (Journal of the American Chemical Society, 2013)
Entries after “also recorded” stand apart in the source; their conditions may differ.

Legend:
[1] = test system: constitutively active AgrC-I receptor mutant; settings: cited from earlier work
AgrC-III [2] = target: T1, AgrC-III (Staphylococcus aureus, UniProt O33590); test: AgrC-III antagonism assay; format: cell-based; settings: ratio of IC50 values vs AIP-III D4A
[3] = test system: chimeric AgrC-III-IV receptor; test: AgrC-III agonism assay; format: cell-based, Staphylococcus aureus; settings: S. aureus RN9532 reporter strain
Procedure, shortened: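 Uses an agr-null group-I strain carrying a P3-blaZ reporter plasmid. The chimeric receptor joins the group-III AgrC N-terminal sensor domain to the group-IV AgrC C-terminal histidine kinase domain, followed by the agrA coding sequence. Test peptides were serially diluted from stock to give dose-response data. β-lactamase activity was the read-out (modified literature assay), and EC50 was calculated from the curves.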

AgrC-III [4] = target: T1, AgrC-III; settings: read-out: AgrC-III antagonism IC50 value (CI); S. aureus AH1747 group-III P3-gfp reporter; CI = 95% confidence interval; cited from earlier work
AgrC-III [5] = target: T1, AgrC-III; settings: cited from earlier work

| Substance | mode of action on constitutively active AgrC-I receptor mutant [1] | fold weaker / reduced AgrC-III inhibitory activity relative to AIP-III D4A (AgrC-III [2]) | AgrC-III agonistic activity in words [3] | IC50 (AgrC-III [4]) | fold less active as AgrC-III inhibitor relative to AIP-I D5A (AgrC-III [5]) | AgrC-III agonism EC50 value relative to AIP-III ([3]; Figure S-2) |
| --- | --- | --- | --- | --- | --- | --- |
| I-N-(C-D-F-L-L) [AIP-III] | neutral antagonists |  |  |  |  |  |
| Y-S-T-(C-D-F-I-M) [AIP-I] |  | 10 fold | inactivity | 0.522 nM | 10 fold |  |
| Y-S-T-(C-Y-F-I-M) [AIP-IV] | neutral antagonists |  | inactivity | 0.46 nM |  |  |
| G-V-N-A-(C-S-S-L-F) [AIP-II] | inverse agonist |  | inactivity | 0.532 nM |  |  |
| I-N-(C-D-F-L-dL) [AIP-III D-L7] |  |  | agonistic activity; also recorded: able to activate AgrC-III (with analogous activity as AIP-III |  |  | comparable to AIP-III |
| I-N-(C-A-F-L-L) [AIP-III D4A] |  |  |  | 0.0506 nM |  |  |
